# Hits are enriched below; roughly 3.7% of the tested compounds scored in any of these assays.
# Mdm2 MdmX PPI: inhibitors of human Mdm2-MdmX association, primary screen, cell-based, luminescence, split luciferase, SaOS-2, uHTS. inhibition, % at 8 µM. hit rate 3% among 330,000. Protein Mdm4 (Homo sapiens) + E3 ubiquitin-protein ligase Mdm2 (Homo sapiens), …. SaOS-2 split-luciferase Mdm2/MdmX complementation;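 active means inhibition of at least 50% at 8 µM in the primary screen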
# MDM2 E3 inh: MDM2-luciferase reporter signal enhancers, primary screen, MDM2 E3 ligase inhibitor project, cell-based, luminescence, 1536-well; AID 1230, 2008; hit rate 0.11% among 210,000; signal enhancement, % at 5 µM; cell-based MDM2 ubiquitination luciferase reporter, 2 h; 0 = plate control, 100 = twice control, blank-subtracted; E3 ubiquitin-protein ligase Mdm2 (Homo sapiens), Q00987;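 active means signal enhancement of 30% or more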;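 further: luminescence tracks abundance of the self-degrading MDM2-luciferase fusion protein; higher signal means inhibition of MDM2 E3 ligase activity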
# Target sequence (Q00987 whole entry, looked up, the tested form may be a part): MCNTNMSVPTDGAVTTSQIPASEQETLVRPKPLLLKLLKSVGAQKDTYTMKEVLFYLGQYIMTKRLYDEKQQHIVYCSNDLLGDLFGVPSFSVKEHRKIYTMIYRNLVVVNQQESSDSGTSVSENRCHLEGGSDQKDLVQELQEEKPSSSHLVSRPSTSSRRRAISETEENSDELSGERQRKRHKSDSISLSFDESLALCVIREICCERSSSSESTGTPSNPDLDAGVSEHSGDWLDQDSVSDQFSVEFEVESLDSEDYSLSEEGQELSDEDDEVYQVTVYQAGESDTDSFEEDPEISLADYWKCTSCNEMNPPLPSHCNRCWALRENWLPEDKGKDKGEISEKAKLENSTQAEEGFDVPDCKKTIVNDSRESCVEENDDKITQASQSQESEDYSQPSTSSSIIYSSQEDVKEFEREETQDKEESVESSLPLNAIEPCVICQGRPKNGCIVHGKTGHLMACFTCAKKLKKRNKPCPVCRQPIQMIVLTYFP
#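 Assay system: mammalian cells stably expressing self-ubiquitinating, self-degrading MDM2 E3–luciferase fusion. Quantity: 2000 cells in each well. Medium: DMEM culture medium. Compound dosing: single-point 5 µM. Timing: cell settling 4 h, compound treatment 2 h, both 37 °C. Technique: luciferase luminescence. Read-out basis: percent signal gain over controls, blank-subtracted. Benchmarks: plate controls and plate blanks.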
# B2AR ag: beta2AR agonists driving receptor internalization, primary screen, cell-based, FAP fluorogen, flow cytometry; Beta-2 adrenergic receptor (Homo sapiens), P07550; Am2.2-beta2AR cells; response, % (concentration not given with the values); hit rate 0.43% among 340,000;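 active means response above a set limit, near 3 SD of response in nonfluorescent compounds, cut at about 42% in these data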
# CHOP UPR activ: activators of apoptotic CHOP UPR arm, primary screen, cell-based, CHO-CHOP luciferase reporter, luminescence, uHTS | hit rate 0.34% among 330,000 | UPR activation; percent of tunicamycin response over DMSO baseline | AID 449763, 2010 | activation, % at 10 µM;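 active means at 10 µM dose, activation of 40% or more, normalized to positive control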;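 further: 100% = tunicamycin at 10 µg/mL and 0% = DMSO alone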
#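 measured by = luciferase luminescence | assay system = CHO-CHOP cells, stable luciferase reporter of PERK-eIF2a-CHOP signalling | amount = 500 reporter cells seeded per well | timing = 6 h compound exposure at 37 °C after overnight seeding | controls = positive tunicamycin 10 µg/mL, negative DMSO alone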
# UPR XBP1 act: activators of adaptive XBP1 UPR arm, primary screen, cell-based, CHO-XBP1 luciferase reporter, luminescence, uHTS; IRE1-XBP1 UPR activation; percent of tunicamycin response, DMSO as zero; activation, % at 20 µM; hit rate 0.33% among 330,000;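 active means versus positive control, 20 µM dose yields 30% or more activation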;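 further: 100% = tunicamycin at 10 µg/mL and 0% = DMSO only wells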
#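 Material: CHO cell line with stable XBP1 luciferase reporter; buffer or medium: F12 medium containing 10% fetal bovine serum; compound: single point, 20 µM final compound, 1% DMSO; incubation: 6 h treatment, 37 °C; measured by: glow luminescence from Steady-Glo reagent; evaluation: activation, % of tunicamycin; control set: tunicamycin high, DMSO low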
# Dynein cargo inh: inhibitors of GR-EGFP nuclear translocation, primary screen, dynein cargo transport inhibitor project, imaging, high-content, 3617.4 mouse cells; z-score, hits read low; test concentration mostly 20 µM; stimulated with dexamethasone, 1 µM; active compounds read low; hit rate 0.47% among 220,000;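 active means plate z-score of nuclear minus cytoplasmic receptor signal below a set negative limit, without overly bright fluorescence or cell loss, cut at about -3.5 in these data, passing the limit was not always enough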;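 further: z-score of nuclear minus cytoplasmic ring GR-EGFP intensity difference per well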
#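 medium = tetracycline-free induction medium containing charcoal-stripped FBS | also added = 1.0 µM final dexamethasone stimulus | schedule = 48 h induction, 1 h compound, 30 min dex at 37 °C | technique = fixed, Hoechst-stained cells imaged at 10x for EGFP | measure = GR-EGFP nuclear translocation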
# Mdm2 MdmX conf: Mdm2-MdmX complex disruptors, retested hits, confirmation, luminescence, single concentration. inhibition, % at 8 µM. Mdm2-MdmX binding, luminescent assay. hit rate 55% among 10,000. shares compounds with Mdm2 MdmX PPI; in the data active means inhibition above about 40%
# FLuc counter: full-length luciferase signal inhibition, confirmation, counter-screen for Mdm2/MdmX interaction inhibitor project, cell-based, single concentration, SaOS-2; shares compounds with Mdm2 MdmX PPI; SaOS-2 full-length luciferase counterscreen, luminescence; inhibition, % at 8 µM; hit rate 77% among 6,200; AID 504607, 2011;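 active means mean inhibition at 8 µM reaching about 37%, which flags the compound as non-specific, limit read from the data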;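 further: p53-null SaOS-2 cells with luciferase driven by a doxycycline-inducible promoter; compound on cells about two nights before reading with doxycycline added after day one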
# Starred values were filed as active, the others as inactive; i = inactive; nt = no result shown.
SMILES,Mdm2 MdmX PPI,MDM2 E3 inh,B2AR ag,CHOP UPR activ,UPR XBP1 act,Dynein cargo inh,Mdm2 MdmX conf,FLuc counter
CCOC(=O)c1ccc(NC(=O)c2nc[nH]c2C(=O)N[C@@H](Cc2ccccc2)C(=O)OC(C)(C)C)cc1,62.1*,-3.8,-6.3,2.4,18.7,-0.495,31.1,nt
CC1CCc2c(sc3ncn(CC(=O)N=Nc4c(O)[nH]c5ccccc45)c(=O)c23)C1 (centres undefined),53.4*,nt,-4.7,0.5,0.3,-0.545,-4.0,nt
O=C(CNC(=O)c1cccc(N2C(=O)c3ccccc3C2=O)c1)Nc1ccc(F)c(F)c1,-8.8,nt,-6.8,1.3,-0.2,nt,nt,nt
COc1ccccc1NC(=O)CSc1nc2n[nH]c(C)c2c(=N)n1-c1ccccc1Cl,67.6*,-1.9,-3.3,1.1,26.1,-0.382,41.3*,70.5*
O=C(CC(c1ccccc1)c1ccccc1)Nc1ccc(Cl)cn1,58.8*,-14.6,-0.9,2.0,-3.5,-0.585,53.2*,61.1*
Cc1cccc(-n2ncc3c(N(C)C4CCCCC4)ncnc32)c1,90.1*,-86.3,6.4,-9.5,-7.8,-0.532,87.0*,84.5*
O=C(COc1ccc(Br)cc1CNCCc1ccccc1)NCc1ccccc1,55.7*,-14.9,24.4,-1.0,-0.7,-0.312,29.6,nt
COC(=O)C1=C(C)Nc2nc3ccccc3n2C1c1cc(OC)c(OC)c(OC)c1 (centres undefined),51.6*,-17.2,-15.1,0.9,1.3,-0.114,45.5*,95.8*
COc1ccc(/C=C2\SC(=S)N(Cc3cccnc3)C2=O)cc1C,59.2*,nt,10.2,3.0,1.1,-0.264,31.6,nt
NC(=O)c1sc2nc3c(c(-c4ccc(Cl)cc4)c2c1N)CCCC3,36.2,-10.2,4.8,-2.9,1.7,-0.566,nt,nt
COc1ccc(NC(=O)CN(c2c(C)cccc2C)S(C)(=O)=O)cc1,11.2,nt,13.4,-0.1,-5.5,nt,nt,nt
CCOc1ccccc1CNC(=O)C1CCCN(c2nnc(C)c3c(C)n(-c4ccccc4)nc23)C1 (centres undefined),89.7*,nt,7.8,6.8,13.6,nt,40.6*,33.6
O=C(O)c1ccccc1C(=O)NCCc1c(C(=O)O)[nH]c2ccc(F)cc12,14.1,-9.9,-0.4,0.4,2.4,0.712,nt,nt
N=c1c2c(ncn1CCN1CCOCC1)Oc1ccc3ccccc3c1C2c1ccccc1 (centres undefined),39.6,-19.9,2.0,-0.5,0.2,-0.913,nt,nt
CCn1c(=O)c2cc(C(=O)NCCC(C)C)sc2c2ccccc21,47.0,nt,15.3,3.0,12.8,nt,nt,nt
c1ccc(-c2nnc(-c3ccccn3)nn2)nc1,-37.0,nt,4.7,-2.5,-5.5,nt,nt,nt
O=C(O)c1ccc(/C=N\Nc2ccc(S(=O)(=O)N3CCOCC3)cc2[N+](=O)[O-])cc1,1.9,-13.2,0.7,1.1,0.9,-0.3,nt,nt
CC(C)c1nc(SCC(=O)N2CCCc3ccccc32)c2c(=O)n(C)c(=O)n(C)c2n1,55.2*,-4.5,21.7,7.3,-0.7,0.164,46.9*,51.4*
CCN1CCN(C(=O)CCc2nnc3ccc(N4CCN(c5cccc(OC)c5)CC4)nn23)CC1,-5.3,nt,-0.4,-0.4,-0.5,nt,nt,nt
COc1ccc(-c2csc(NC(=S)NC(=O)c3cc4ccccc4o3)n2)cc1Br,-3.5,nt,1.0,1.0,0.1,nt,nt,nt
CC(=O)Nc1ccc(Cc2ccc3[nH]c(=O)cc(C)c3c2)cc1,68.4*,-25.5,nt,1.0,3.1,-0.186,41.1*,68.7*
Cc1ccccc1OCCCC(=O)Nc1ccc(S(=O)(=O)Nc2onc(C)c2C)cc1,6.8,nt,17.6,-2.3,-1.2,nt,nt,nt
CCN(C[C@H]1N[C@@](CC)(C(=O)OC)[C@H]2C(=O)N(Cc3ccccc3)C(=O)[C@@H]12)S(=O)(=O)c1ccc(C(C)(C)C)cc1,69.3*,nt,1.0,3.1,-0.6,nt,62.0*,52.0*
Nc1nc2ccccc2n1CCOc1ccc(Br)cc1,14.8,nt,6.2,-1.7,0.6,nt,nt,nt
CCN(CC)CCOC(=O)c1ccc(NC(=O)CSc2nnc(-c3cccs3)n2CC)cc1,nt,nt,-13.4,nt,nt,nt,nt,nt
SMILES,Mdm2 MdmX PPI,MDM2 E3 inh,B2AR ag,CHOP UPR activ,UPR XBP1 act,Dynein cargo inh,Mdm2 MdmX conf,FLuc counter
Nn1c(SCC(=O)NC2CCCCC2)nnc1-c1ccccc1F,-7.5,nt,-28.2,-0.4,-1.8,nt,nt,nt
COc1ccc(-c2cc3nc(C)n(N)c(=O)c3s2)cc1,88.7*,-88.4,-1.1,-10.3,-9.8,1.11,88.2*,55.9*
COc1cc(C(=O)NC(=S)NNC(=O)c2cnccn2)cc(OC)c1OC,48.7,-23.3,8.9,1.4,-0.9,0.341,nt,nt
COC(=O)C1=C(C)NC(=O)/C1=C\c1cc(C)n(-c2ccc(F)cc2)c1C,7.2,-10.1,10.9,2.4,-3.7,0.771,nt,nt
Cc1ccc(C(=O)NCCc2nnc3c(C(F)(F)F)cc(Cl)cn23)o1,23.5,nt,-4.4,-1.3,-5.3,nt,nt,nt
NC(=O)C1CCN(C(=O)Cc2ccsc2)CC1,10.2,nt,0.4,0.4,-7.0,nt,nt,nt
C=CCOc1ccccc1CN(C(=O)CCl)c1ccc2c(c1)OCO2,89.7*,nt,6.5,7.5,-6.8,nt,80.9*,21.3
COc1ccc(CNC(=O)CN(Cc2ccc(F)cc2)C(=O)c2csnn2)cc1,17.9,-19.5,1.3,0.6,-4.6,-0.0283,nt,nt
CC[n+]1c(/C=C/N(C)c2ccccc2)n(-c2ccccc2)c2ccc(-c3nc4ccccc4s3)cc21,100.3*,nt,22.9,-5.1,-12.8,nt,94.5*,15.1
Cc1sc2nc(SCC(=O)NCc3ccco3)n(CCc3ccccc3)c(=O)c2c1C,62.9*,-8.3,-5.3,16.1,16.7,0.435,25.1,nt
Cc1cccn2c(=O)c(/C=C(\C#N)C(=O)NCc3ccccc3)c(N3CCC(C(N)=O)CC3)nc12,63.7*,-5.3,-3.7,1.3,3.7,4.04,0.9,nt
O=C(COC(=O)c1ccc(F)c([N+](=O)[O-])c1)NC(=O)NCc1ccccc1,73.1*,nt,36.2,3.6,13.0,nt,-0.9,nt
C=CCn1c(SCc2c(C)noc2C)nc2ccccc2c1=O,58.3*,-9.7,26.5,-0.6,4.2,-0.117,59.8*,65.9*
O=C(NC1CCCC1)c1cc2nc(-c3ccccc3)cc(-c3ccccc3)n2n1,54.9*,nt,-8.8,0.6,1.3,-0.331,14.7,nt

# Screens as filed in PubChem BioAssay.
